Results taken from ChEMBL document CHEMBL1144851, “Opioids and efflux transporters. Part 2: P-glycoprotein substrate activity of 3- and 6-substituted morphine analogs” (J Med Chem, 2008).
pKi: −log10 of the molar value.

Columns and labels:
[1] = biological target: Kappa-type opioid receptor (Homo sapiens, UniProt P41145); assay: Displacement of [3H]diprenorphine from recombinant kappa opioid receptor expressed in CHO cells; assay type: cell-based
[2] = biological target: Delta-type opioid receptor (Homo sapiens, UniProt P41143); assay: Displacement of [3H]diprenorphine from recombinant delta opioid receptor expressed in C6 cells; assay type: cell-based
Method in brief: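 Competitive binding against [3H]diprenorphine in membranes of C6 rat glioma cells expressing recombinant δ opioid receptor; Ki from three experiments run in duplicate, mean ± SEM.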

Mu-type opioid receptor = Mu-type opioid receptor (Homo sapiens, UniProt P35372); assay: Displacement of [3H]diprenorphine from recombinant mu opioid receptor expressed in C6 cells; assay type: cell-based
[3] = Selectivity for recombinant mu opioid receptor over recombinant kappa opioid receptor
Method in brief: (§1)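 Ratios of Ki values from [3H]diprenorphine displacement in membranes of C6 rat glioma cells expressing µ or δ receptors and CHO cells expressing κ receptor; three experiments in duplicate.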

Mus musculus [4] = assay: Antinociceptive activity in sc dosed mouse by hot plate assay; assay type: functional
Method in brief: (§2)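 Mice, test compound given subcutaneously; antinociception measured in tail-flick, p-phenylquinone writhing and hot plate assays following CPDD Drug Evaluation Committee protocols. ED50 (mg/kg) with 95% confidence limits.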

[5] = Selectivity for recombinant mu opioid receptor over recombinant delta opioid receptor; method in brief: as §1
[6] = biological target: ATP-dependent translocase ABCB1 (Homo sapiens, UniProt P08183); assay: Effect on human recombinant Pgp-mediated ATP consumption assessed as inhibition of ATPase activity at 200 uM by Pgp-Glo assay
Method in brief: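 Recombinant human P-gp incubated with 200 µM compound in P-gp-Glo buffer, four wells each; started with MgATP (10 mM), quenched after 40 min with firefly luciferase ATP detection reagent, luminescence read 60 min later. Untreated, vanadate (100 µM) and verapamil (200 µM) controls; mean ± SEM, t-test.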

Mus musculus [7] = assay: Antinociceptive activity in sc dosed mouse by p-phenylquinone writhing assay; assay type: functional; method in brief: as §2
Mus musculus [8] = assay: Antinociceptive activity in sc dosed mouse by tail flick assay; assay type: functional; method in brief: as §2

Sequence of ATP-dependent translocase ABCB1 (P08183 whole entry): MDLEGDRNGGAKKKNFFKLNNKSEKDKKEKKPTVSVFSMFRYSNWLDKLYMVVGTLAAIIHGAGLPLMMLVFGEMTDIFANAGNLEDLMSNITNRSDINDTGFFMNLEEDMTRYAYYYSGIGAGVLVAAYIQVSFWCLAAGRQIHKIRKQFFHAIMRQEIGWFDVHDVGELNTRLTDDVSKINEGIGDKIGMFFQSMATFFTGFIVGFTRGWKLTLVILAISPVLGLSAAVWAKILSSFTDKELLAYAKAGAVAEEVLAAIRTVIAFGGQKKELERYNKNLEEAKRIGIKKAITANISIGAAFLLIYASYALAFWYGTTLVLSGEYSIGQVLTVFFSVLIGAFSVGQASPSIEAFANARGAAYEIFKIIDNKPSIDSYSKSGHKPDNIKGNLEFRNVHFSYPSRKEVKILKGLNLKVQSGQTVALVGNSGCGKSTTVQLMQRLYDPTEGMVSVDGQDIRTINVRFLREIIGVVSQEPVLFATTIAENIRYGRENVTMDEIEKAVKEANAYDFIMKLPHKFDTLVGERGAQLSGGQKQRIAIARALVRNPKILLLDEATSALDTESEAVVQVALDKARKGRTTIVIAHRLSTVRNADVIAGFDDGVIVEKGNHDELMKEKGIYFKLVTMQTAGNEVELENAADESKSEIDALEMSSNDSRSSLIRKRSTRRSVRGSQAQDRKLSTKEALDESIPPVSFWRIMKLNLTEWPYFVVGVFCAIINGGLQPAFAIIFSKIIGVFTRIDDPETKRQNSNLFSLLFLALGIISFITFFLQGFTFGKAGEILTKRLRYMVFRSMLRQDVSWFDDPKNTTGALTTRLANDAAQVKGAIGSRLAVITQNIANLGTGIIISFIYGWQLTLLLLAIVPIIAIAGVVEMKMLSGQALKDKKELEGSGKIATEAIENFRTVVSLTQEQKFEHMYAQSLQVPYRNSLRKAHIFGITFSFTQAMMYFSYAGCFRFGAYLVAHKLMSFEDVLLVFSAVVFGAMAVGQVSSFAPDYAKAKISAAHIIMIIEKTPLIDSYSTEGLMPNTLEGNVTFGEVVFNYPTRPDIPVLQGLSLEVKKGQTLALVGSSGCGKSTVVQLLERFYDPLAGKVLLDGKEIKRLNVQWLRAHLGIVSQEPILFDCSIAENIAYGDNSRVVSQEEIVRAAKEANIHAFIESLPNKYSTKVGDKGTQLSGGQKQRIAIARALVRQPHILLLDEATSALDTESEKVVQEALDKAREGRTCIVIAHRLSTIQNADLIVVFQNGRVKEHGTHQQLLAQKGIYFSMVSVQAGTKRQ
Sequence of Delta-type opioid receptor (P41143 whole entry): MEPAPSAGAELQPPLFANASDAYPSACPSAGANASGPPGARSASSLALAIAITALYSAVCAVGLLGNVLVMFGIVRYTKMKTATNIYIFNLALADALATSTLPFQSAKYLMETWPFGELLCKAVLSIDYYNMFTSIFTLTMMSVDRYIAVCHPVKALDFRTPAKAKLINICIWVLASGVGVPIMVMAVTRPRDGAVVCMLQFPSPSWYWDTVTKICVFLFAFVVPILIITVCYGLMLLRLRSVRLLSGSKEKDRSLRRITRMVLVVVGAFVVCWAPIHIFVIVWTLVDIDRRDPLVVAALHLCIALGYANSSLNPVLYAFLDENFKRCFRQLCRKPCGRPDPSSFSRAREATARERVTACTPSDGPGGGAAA
Sequence of Mu-type opioid receptor (P35372 whole entry): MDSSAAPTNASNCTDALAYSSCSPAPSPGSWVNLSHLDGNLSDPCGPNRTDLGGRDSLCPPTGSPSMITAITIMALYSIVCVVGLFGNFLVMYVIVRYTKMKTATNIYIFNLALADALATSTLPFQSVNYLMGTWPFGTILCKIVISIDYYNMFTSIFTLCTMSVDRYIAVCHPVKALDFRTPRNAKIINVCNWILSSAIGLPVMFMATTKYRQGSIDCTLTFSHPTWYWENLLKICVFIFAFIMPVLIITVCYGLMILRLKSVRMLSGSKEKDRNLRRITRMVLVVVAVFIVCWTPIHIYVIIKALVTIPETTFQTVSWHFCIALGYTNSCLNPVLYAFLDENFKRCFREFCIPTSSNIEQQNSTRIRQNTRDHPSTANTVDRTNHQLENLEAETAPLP
Sequence of Kappa-type opioid receptor (P41145 whole entry): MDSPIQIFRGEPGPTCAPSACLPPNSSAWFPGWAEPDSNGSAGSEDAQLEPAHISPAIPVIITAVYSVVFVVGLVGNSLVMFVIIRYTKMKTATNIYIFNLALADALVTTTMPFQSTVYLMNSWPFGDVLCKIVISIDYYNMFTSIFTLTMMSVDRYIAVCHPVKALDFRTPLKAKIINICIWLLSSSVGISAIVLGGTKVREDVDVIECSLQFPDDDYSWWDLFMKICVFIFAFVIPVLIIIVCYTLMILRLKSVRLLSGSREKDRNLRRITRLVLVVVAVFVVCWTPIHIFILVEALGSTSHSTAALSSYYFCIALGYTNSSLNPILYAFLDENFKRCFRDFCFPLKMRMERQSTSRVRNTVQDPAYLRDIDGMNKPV

## CO[C@H]1C=C[C@H]2[C@H]3Cc4ccc(O)c5c4[C@@]2(CCN3C)[C@H]1O5 [HETEROCODEINE]
[1]
  pKi: 7.64
[2]
  pKi: 7.18

## CN1CC[C@]23c4c5ccc(O)c4O[C@H]2CC=C[C@H]3[C@H]1C5
[1]
  pKi: 7.34
Mu-type opioid receptor
  pKi: 8.68
[3]
  Ratio Ki: 16
Mus musculus [4]
  ED50: 0.33 mg/kg
[5]
  Ratio Ki: 4
[6]
  Activity: Active
[2]
  pKi: 7.93
Mus musculus [7]
  ED50: 0.03 mg/kg
Mus musculus [8]
  ED50: 0.2 mg/kg

## CN1CC[C@]23c4c5cccc4O[C@H]2CCC[C@H]3[C@H]1C5
[1]
  pKi: 6.23
Mu-type opioid receptor
  pKi: 7.64
[3]
  Ratio Ki: 26
[5]
  Ratio Ki: 11
[2]
  pKi: 6.62

## CO[C@H]1CC[C@H]2[C@H]3Cc4cccc5c4[C@@]2(CCN3C)[C@H]1O5
[1]
  pKi: 4.94
Mu-type opioid receptor
  pKi: 6.28
[3]
  Ratio Ki: 22
[5]
  Ratio Ki: 17
[2]
  pKi: 5.05

## COc1ccc2c3c1O[C@H]1[C@@H](OC)C=C[C@H]4[C@@H](C2)N(C)CC[C@@]341
[1]
  pKi: 5.27
Mu-type opioid receptor
  pKi: 5.72
[3]
  Ratio Ki: 3
[5]
  Ratio Ki: 2
[2]
  pKi: 5.36

## CN1CC[C@]23c4c5cccc4O[C@H]2[C@@H](O)CC[C@H]3[C@H]1C5
[1]
  pKi: 5.31
Mu-type opioid receptor
  pKi: 6.91
[3]
  Ratio Ki: 40
[5]
  Ratio Ki: 43
[6]
  Activity: Active
[2]
  pKi: 5.28

## COc1ccc2c3c1O[C@H]1CC=C[C@H]4[C@@H](C2)N(C)CC[C@]314
[1]
  pKi: 5.51
Mu-type opioid receptor
  pKi: 6.52
[3]
  Ratio Ki: 10
[5]
  Ratio Ki: 15
[6]
  Activity: Active
[2]
  pKi: 5.34
